Test [1] concerns the target Cyclin-dependent kinase 1 (Homo sapiens) (UniProt P06493). Briefly: Inhibition of human recombinant CDC2 at 40 nM related to control ULK1.
Test [2] concerns the target Casein kinase II subunit alpha' (Homo sapiens) (UniProt P19784). Kind of test: Inhibition of human recombinant CK2a2 at 40 nM in presence of ATP by radiometric assay relative to control.
The target in test [3] is Mitogen-activated protein kinase 10 (Homo sapiens) (UniProt P53779). Kind of test: Inhibition of human recombinant JNK3 at 40 nM in presence of ATP by radiometric assay relative to control.
In test [4] the target is Calcium/calmodulin-dependent protein kinase type 1D (Homo sapiens) (UniProt Q8IU85). Briefly: Inhibition of human recombinant CaMK1d at 40 nM related to control ULK1.
The target of test [5] is RAC-beta serine/threonine-protein kinase (Homo sapiens) (UniProt P31751). Kind of test: Inhibition of human recombinant AKT2 at 40 nM in presence of ATP by radiometric assay relative to control. In outline:
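Panel of 327 recombinant human kinases in radiometric activity assays, each screened in duplicate at a single inhibitor concentration; percent activity remaining relative to vehicle control, percent inhibition taken as 100 minus activity remaining.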

For test [6], the target named is Tyrosine-protein kinase Fgr (Homo sapiens) (UniProt P09769). Briefly: Inhibition of human recombinant FGR at 500 nM related to control ULK1.
Test [7] deals with T1, Serine/threonine-protein kinase DCLK3 (Homo sapiens) (UniProt Q9C098).
T1 sequence (whole entry): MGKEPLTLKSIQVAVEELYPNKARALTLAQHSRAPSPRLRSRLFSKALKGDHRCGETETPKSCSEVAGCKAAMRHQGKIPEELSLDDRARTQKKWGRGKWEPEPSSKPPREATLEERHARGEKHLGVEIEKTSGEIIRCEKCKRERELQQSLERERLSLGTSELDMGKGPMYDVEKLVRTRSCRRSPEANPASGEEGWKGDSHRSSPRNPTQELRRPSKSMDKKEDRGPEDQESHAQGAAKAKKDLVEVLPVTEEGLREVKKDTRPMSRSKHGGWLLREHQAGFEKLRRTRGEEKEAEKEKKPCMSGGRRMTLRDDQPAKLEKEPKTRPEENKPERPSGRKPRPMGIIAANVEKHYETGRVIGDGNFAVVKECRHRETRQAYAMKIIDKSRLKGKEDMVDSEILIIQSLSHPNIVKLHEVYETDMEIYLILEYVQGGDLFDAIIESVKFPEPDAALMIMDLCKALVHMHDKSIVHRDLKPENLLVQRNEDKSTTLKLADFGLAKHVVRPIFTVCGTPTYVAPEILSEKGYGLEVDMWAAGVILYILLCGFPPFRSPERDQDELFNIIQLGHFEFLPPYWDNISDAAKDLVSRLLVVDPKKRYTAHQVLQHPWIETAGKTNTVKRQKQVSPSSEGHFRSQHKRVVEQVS
Briefly: Inhibition of human recombinant DCAMKL3 at 500 nM in presence of ATP by radiometric assay relative to control.

The target of test [8] is T2, Activin receptor type-1 (Homo sapiens) (UniProt Q04771).
T2 sequence (whole entry): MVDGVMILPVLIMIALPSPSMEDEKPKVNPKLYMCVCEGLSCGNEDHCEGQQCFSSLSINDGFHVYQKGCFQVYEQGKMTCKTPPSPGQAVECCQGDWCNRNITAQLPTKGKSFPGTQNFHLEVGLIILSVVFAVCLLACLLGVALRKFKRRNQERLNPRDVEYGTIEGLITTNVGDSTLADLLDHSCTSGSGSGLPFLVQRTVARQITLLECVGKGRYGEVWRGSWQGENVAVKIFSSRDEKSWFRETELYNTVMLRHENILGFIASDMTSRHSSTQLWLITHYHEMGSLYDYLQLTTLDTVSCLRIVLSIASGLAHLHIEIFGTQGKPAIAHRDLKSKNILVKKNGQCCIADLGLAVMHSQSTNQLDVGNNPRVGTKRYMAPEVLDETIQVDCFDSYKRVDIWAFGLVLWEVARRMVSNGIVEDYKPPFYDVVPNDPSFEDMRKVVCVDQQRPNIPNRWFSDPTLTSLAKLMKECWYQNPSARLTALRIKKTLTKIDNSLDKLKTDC
Kind of test: Inhibition of human recombinant ALK2 at 500 nM in presence of ATP by radiometric assay relative to control. A digest of the protocol: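 Panel of 327 recombinant human kinases, each assayed in vitro by radiometric activity assay in duplicate at a single inhibitor concentration per compound, chosen with reference to its ULK1 inhibition. Activity remaining was expressed as percent of vehicle control, and percent inhibition was calculated as 100 minus percent activity remaining.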

The target of test [9] is T3, Dual specificity protein kinase TTK (Homo sapiens) (UniProt P33981).
T3 sequence (whole entry): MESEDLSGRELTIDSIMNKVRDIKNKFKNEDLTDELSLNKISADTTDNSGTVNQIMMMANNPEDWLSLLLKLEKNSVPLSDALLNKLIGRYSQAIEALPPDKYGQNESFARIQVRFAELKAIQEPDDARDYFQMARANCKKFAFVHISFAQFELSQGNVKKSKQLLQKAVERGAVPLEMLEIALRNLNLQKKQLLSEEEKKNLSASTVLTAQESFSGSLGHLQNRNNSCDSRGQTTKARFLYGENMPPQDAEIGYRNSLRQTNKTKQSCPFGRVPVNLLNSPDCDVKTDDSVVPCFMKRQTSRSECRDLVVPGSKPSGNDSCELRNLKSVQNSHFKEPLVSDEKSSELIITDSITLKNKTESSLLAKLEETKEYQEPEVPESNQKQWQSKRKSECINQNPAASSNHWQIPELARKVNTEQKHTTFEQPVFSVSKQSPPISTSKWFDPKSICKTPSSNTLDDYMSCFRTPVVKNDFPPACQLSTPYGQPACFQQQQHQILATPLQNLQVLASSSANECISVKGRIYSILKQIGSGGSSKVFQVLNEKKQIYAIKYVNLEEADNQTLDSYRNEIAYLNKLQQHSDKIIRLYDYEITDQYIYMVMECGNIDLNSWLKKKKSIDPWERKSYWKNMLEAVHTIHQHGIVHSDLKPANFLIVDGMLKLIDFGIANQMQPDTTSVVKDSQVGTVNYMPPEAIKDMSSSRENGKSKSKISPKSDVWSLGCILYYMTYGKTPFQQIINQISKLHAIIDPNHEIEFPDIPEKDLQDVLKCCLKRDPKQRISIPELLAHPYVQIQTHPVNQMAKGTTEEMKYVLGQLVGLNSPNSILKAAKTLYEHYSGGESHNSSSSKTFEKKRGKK
Kind of test: Inhibition of human recombinant TTK at 500 nM related to control ULK1.

Test [10] deals with Vascular endothelial growth factor receptor 3 (Homo sapiens) (UniProt P35916). Kind of test: Inhibition of human recombinant FLT4 at 15 nM related to control ULK1.
Test [11] has as its target Serine/threonine-protein kinase PAK 1 (Homo sapiens) (UniProt Q13153). Kind of test: Inhibition of human recombinant PAK1 at 15 nM related to control ULK1.
Test [12] addresses Casein kinase I isoform gamma-3 (Homo sapiens) (UniProt Q9Y6M4). Kind of test: Inhibition of human recombinant CK1g3 at 15 nM in presence of ATP by radiometric assay relative to control.

Each structure is given as a SMILES string.

Cyclin-dependent kinase 1 (Homo sapiens), sequence (P06493 whole entry, looked up): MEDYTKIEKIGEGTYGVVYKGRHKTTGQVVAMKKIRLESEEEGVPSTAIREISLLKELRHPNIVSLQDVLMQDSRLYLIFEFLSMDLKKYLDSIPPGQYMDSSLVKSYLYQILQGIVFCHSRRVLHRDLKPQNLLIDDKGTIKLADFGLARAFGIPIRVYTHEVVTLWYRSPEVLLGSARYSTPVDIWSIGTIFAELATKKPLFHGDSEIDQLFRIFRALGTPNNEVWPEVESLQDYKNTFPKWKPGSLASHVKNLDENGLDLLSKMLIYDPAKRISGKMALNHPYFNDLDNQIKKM
RAC-beta serine/threonine-protein kinase (Homo sapiens), sequence (P31751 whole entry): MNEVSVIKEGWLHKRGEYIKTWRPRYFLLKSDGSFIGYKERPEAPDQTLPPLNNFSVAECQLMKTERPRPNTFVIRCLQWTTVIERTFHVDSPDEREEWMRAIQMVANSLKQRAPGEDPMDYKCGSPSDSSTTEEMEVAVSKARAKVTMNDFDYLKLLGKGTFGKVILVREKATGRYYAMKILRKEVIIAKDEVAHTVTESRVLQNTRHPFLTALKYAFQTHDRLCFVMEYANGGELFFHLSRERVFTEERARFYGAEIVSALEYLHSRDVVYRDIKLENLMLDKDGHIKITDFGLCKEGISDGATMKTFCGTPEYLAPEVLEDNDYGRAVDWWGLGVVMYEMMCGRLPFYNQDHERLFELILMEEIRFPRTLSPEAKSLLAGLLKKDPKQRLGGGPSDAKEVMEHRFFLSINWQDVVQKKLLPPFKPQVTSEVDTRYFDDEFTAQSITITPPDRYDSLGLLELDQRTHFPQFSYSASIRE
Casein kinase II subunit alpha' (Homo sapiens), sequence (P19784 whole entry, looked up): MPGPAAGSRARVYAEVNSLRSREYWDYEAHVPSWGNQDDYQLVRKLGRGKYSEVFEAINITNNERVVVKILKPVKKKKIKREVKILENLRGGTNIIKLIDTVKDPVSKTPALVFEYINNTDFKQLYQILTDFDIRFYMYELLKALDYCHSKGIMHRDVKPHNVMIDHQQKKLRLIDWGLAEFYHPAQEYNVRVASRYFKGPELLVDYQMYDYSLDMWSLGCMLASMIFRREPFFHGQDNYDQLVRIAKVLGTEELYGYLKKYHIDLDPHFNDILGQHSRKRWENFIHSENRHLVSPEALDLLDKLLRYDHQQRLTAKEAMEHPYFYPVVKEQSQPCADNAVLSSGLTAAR
Calcium/calmodulin-dependent protein kinase type 1D (Homo sapiens), sequence (Q8IU85 whole entry, looked up): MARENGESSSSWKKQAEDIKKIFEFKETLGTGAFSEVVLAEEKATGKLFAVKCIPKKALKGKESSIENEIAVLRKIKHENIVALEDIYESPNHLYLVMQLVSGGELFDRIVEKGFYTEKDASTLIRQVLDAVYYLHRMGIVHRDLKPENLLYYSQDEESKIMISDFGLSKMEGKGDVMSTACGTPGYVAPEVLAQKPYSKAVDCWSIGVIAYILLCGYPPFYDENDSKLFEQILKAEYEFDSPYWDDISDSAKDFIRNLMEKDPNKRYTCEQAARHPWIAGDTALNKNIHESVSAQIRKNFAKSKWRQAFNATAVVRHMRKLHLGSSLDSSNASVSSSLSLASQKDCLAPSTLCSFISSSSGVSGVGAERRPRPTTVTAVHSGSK
Tyrosine-protein kinase Fgr (Homo sapiens), sequence (P09769 2-529 limits assumed): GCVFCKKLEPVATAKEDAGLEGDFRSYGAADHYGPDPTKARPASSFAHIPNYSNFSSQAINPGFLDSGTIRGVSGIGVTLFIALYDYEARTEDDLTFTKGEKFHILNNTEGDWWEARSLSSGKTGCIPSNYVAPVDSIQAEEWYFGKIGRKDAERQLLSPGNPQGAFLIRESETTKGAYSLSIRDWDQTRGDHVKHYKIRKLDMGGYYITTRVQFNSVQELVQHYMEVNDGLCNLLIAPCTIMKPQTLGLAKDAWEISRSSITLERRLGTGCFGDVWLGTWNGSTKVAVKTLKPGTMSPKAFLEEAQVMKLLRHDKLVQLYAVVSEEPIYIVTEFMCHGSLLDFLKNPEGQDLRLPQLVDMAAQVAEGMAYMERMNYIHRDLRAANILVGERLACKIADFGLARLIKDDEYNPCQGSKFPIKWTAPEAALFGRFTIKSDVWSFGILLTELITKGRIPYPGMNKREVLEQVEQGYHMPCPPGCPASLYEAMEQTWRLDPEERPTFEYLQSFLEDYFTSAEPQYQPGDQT
Vascular endothelial growth factor receptor 3 (Homo sapiens), sequence (P35916 whole entry): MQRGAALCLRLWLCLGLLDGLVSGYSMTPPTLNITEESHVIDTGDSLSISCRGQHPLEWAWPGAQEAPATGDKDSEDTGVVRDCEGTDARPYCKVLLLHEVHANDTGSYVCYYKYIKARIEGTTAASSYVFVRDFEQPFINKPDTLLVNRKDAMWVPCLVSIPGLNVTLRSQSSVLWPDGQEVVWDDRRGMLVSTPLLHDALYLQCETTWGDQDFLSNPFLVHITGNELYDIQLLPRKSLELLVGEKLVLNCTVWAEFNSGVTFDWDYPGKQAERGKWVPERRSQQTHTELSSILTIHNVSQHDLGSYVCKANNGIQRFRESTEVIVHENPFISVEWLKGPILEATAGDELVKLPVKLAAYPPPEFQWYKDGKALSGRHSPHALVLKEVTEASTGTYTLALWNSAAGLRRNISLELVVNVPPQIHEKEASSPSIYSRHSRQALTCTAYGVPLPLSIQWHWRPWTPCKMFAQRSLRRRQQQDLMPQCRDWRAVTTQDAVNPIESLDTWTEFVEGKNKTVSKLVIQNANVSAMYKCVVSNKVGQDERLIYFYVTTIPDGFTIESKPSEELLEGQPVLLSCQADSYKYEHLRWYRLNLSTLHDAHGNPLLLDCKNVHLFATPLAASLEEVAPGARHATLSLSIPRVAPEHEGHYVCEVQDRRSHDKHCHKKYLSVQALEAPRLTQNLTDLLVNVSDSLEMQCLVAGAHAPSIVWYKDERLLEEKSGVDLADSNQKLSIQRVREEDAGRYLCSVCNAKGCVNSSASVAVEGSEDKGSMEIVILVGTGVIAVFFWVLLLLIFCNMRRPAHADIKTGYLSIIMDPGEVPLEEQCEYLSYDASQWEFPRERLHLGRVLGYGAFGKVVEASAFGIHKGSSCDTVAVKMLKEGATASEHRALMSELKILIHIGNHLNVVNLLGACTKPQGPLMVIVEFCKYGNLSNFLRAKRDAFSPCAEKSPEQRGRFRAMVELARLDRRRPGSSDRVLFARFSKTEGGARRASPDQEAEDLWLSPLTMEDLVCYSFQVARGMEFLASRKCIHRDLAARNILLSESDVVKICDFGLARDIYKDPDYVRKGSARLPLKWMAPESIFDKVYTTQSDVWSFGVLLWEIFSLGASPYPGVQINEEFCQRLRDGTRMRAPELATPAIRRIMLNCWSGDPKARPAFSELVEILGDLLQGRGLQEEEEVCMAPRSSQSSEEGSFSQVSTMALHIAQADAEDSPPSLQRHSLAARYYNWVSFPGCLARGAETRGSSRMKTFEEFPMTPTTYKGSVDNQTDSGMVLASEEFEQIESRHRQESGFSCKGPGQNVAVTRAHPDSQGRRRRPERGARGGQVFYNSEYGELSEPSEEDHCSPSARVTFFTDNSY
Serine/threonine-protein kinase PAK 1 (Homo sapiens), sequence (Q13153 whole entry, looked up, canonical isoform): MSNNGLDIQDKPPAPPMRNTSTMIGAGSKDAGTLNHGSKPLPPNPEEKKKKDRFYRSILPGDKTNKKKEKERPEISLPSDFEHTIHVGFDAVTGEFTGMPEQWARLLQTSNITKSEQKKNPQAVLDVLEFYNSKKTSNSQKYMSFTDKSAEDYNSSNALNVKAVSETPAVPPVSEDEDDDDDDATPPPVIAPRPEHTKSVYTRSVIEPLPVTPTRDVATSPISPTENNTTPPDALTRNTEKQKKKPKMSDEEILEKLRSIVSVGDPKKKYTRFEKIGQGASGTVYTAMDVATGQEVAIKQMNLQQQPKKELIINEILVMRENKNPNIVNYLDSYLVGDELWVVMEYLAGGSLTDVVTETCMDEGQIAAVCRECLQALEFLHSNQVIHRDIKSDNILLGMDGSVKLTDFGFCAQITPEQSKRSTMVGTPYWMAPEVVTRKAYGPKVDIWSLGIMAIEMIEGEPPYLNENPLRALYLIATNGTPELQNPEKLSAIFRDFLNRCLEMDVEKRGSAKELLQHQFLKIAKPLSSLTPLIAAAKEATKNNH
Mitogen-activated protein kinase 10 (Homo sapiens), sequence (P53779 whole entry): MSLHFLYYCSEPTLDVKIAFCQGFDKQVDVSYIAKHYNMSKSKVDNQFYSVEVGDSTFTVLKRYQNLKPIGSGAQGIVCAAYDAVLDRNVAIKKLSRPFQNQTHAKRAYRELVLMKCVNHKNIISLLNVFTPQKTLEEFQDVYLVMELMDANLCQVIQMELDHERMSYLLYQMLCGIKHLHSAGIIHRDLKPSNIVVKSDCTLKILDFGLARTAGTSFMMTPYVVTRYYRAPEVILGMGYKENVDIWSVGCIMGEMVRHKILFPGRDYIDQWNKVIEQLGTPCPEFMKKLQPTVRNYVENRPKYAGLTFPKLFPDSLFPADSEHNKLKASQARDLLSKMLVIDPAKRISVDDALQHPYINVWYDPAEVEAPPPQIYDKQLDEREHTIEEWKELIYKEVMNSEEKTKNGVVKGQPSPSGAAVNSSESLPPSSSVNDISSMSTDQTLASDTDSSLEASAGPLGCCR
Casein kinase I isoform gamma-3 (Homo sapiens), sequence (Q9Y6M4 whole entry, looked up, canonical isoform): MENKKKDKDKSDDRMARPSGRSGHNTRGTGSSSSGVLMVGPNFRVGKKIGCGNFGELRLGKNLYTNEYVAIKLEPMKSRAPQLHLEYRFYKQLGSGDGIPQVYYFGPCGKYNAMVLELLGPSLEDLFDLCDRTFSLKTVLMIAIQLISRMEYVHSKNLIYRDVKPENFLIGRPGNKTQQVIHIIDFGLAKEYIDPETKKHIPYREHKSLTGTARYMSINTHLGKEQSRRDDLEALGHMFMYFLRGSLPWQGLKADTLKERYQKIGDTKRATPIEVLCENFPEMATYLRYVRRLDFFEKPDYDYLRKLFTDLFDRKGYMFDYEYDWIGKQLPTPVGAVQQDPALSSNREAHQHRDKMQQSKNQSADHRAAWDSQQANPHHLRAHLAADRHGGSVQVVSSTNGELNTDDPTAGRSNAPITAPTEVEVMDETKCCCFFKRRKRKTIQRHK

On to `O=C(N[C@@H](C1CC1)C(F)(F)F)c1cc(-c2cnn3cc(-c4ccc(F)cc4)cnc23)cs1`, for which the fold change (FC) stood at 0.62 in [1] and 0 in test [4]. Besides, the inhibition in test [2] is 8%; in [3], 0%; in test [5], 10%.
Consider `CNC(=O)c1ccccc1Oc1nc(Nc2cc(OC)c(OC)c(OC)c2)ncc1Br`, for which the fold change (FC) in [6] turned out to be 0.11; in test [9], 0.15. For the same compound, the figures for the inhibition in test [7] and in test [8] were 0% and 46%, respectively.
Turning to `CC(C)[C@H](NC(=O)c1cc(-c2cnn3cc(-c4ccc(OCCN5CCCCC5)cc4)cnc23)cs1)C(F)(F)F`, the fold change (FC) in test [10] came to 0.4; in test [11], 0. Moreover, in [12], the inhibition is 3%.

These data come from ChEMBL document CHEMBL5653631, “A Potent and Selective ULK1 Inhibitor Suppresses Autophagy and Sensitizes Cancer Cells to Nutrient Stress” (iScience, 2018).
